Holding throughout (type): functional
Assay [1] relates to HOP-62. The assay is described as follows: Antiproliferative activity was determined for 50% growth inhibition against human lung HOP-62 cell line. Put shortly: (§1)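 Human cancer cell lines from the roughly 55-line panel. GI50 is the concentration giving 50% growth inhibition. The test range was 10^-4 to 10^-8 M. Values outside the range were set to the minimum (10^-8 M) or the maximum (10^-4 M).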

Assay [2] relates to DU-145. Put plainly: Antiproliferative activity was determined for 50% growth inhibition against human Prostate DU-145 cell line. Put shortly:
as §1

Assay [3] concerns MDA-MB-435. Put plainly: Antiproliferative activity was determined for 50% growth inhibition against human breast MDA-MB-435 cell line. In short, it runs like this: as §1
Assay [4] has as its system HCT-116. The assay is described as follows: Antiproliferative activity was determined for 50% growth inhibition against human colon HCT116 cell line. In short, it runs like this:
as §1

The test system of assay [5] is SF-539. The assay is described as follows: Antiproliferative activity was determined for 50% growth inhibition against human CNS SF-539 cell line. Put shortly:
as §1

In assay [6] the test system is UACC-62. The assay is described as follows: Antiproliferative activity was determined for 50% growth inhibition against human melanoma UACC-62 cell line. In short, it runs like this:
as §1

In assay [7] the test system is OVCAR-3. Put plainly: Antiproliferative activity was determined for 50% growth inhibition against human ovarian OVCAR-3 cell line. In short, it runs like this: as §1
Assay [8] concerns SN12C. The assay is described as follows: Antiproliferative activity was determined for 50% growth inhibition against human renal SN12C cell line. Put shortly: as §1
Assay [9] concerns Panel (Carcinoma cell lines). Put plainly: Mean graph midpoint for growth inhibition of all human cancer cell lines. The arrangement: unit: µM. In short, it runs like this:
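Mean graph midpoint across all cell lines successfully tested in the roughly 55-line human cancer panel. Each line's GI50 is the 50% growth-inhibition concentration, tested over 10^-4 to 10^-8 M. Out-of-range values were set to 10^-8 M or 10^-4 M before averaging.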

Where only a bound is given, the exact number is not on record here.

The term GI50 denotes the concentration at which growth is held to half of that of the control. In the case of `COc1cc2c(cc1OC)-c1c(c3cc(OC)c(OC)cc3c(=O)n1CCCNCCO)C2=O.Cl`, the concentration for 50% growth inhibition (GI50) in [1] turned out to be 0.15 µM; in assay [2], 0.07 µM; in assay [3], 1.43 µM; in assay [4], 0.39 µM; in assay [5], 0.16 µM; in assay [6], 0.73 µM. Further, the 50% growth inhibitory concentration (GI50) is 2.28 µM in assay [7] and 0.11 µM in assay [8]. The MGM in assay [9] stood at 0.68.
For `COc1cc2c(cc1OC)-c1c(c3cc(OC)c(OC)cc3c(=O)n1CCCBr)C2=O`, the GI50 in assay [1] (Homo sapiens, HOP-62) was found to be 1.87 µM; in [2] (Homo sapiens, DU-145), 1.92 µM; in [3] (Homo sapiens, MDA-MB-435) it was 11.7 µM; in assay [4] (Homo sapiens, HCT-116), 3.53 µM; in assay [5] (Homo sapiens, SF-539), 2.58 µM; in [6] (Homo sapiens, UACC-62) it was 1.91 µM. Moreover, the GI50 in assay [7] (Homo sapiens, OVCAR-3) was 60.1 µM; in assay [8] (Homo sapiens, SN12C), 3.15 µM. In [9], this compound gave an MGM of 6.91.
Take `O=C1c2ccccc2-c2c1c1ccccc1c(=O)n2CCO`: the concentration for 50% growth inhibition (GI50) in assay [1] (Homo sapiens, HOP-62) came to 5.62 µM; in [2] (Homo sapiens, DU-145) it was 16.4 µM; in assay [3] (Homo sapiens, MDA-MB-435), 76.7 µM; in assay [4] (Homo sapiens, HCT-116), 4.95 µM; in [5] (Homo sapiens, SF-539), 12.2 µM; in assay [6] (Homo sapiens, UACC-62), 18.2 µM. Also, the GI50 is 74.2 µM in assay [7] (Homo sapiens, OVCAR-3) and 16.4 µM in assay [8] (Homo sapiens, SN12C). For the same compound, in assay [9], the MGM turned out to be 14.5.
As for `COc1cc2c(cc1OC)-c1c(c3cc(OC)c(OC)cc3c(=O)n1CCCNCCO)C2=O`, the GI50 in assay [1] worked out at 0.05 µM; in [2], 0.02 µM; in [3] (Homo sapiens, MDA-MB-435), 1.25 µM; in assay [4] (Homo sapiens, HCT-116) it was 0.31 µM; in assay [5], 0.01 µM; in assay [6] (Homo sapiens, UACC-62), 0.38 µM. Further, the 50% growth inhibitory concentration (GI50) worked out at 11.2 µM in [7] and 0.05 µM in assay [8]. The compound further came in with an MGM in [9] of 0.51.
Take `COc1cc2c(cc1OC)-c1c(c3cc(OC)c(OC)cc3c(=O)n1CCCNCCCO)C2=O`: the GI50 in [1] was found to be 0.07 µM; in [2], 0.1 µM; in assay [3], 1.09 µM; in assay [4] (Homo sapiens, HCT-116) it was 0.46 µM; in [5], 0.08 µM; in assay [6] (Homo sapiens, UACC-62) it was 1.51 µM. Also, the GI50 in [7] (Homo sapiens, OVCAR-3) turned out to be 1.9 µM; in [8] (Homo sapiens, SN12C), 0.15 µM. Moreover, the MGM in assay [9] is 0.55.
`COc1cc2c3c(n(CCCN)c(=O)c2cc1OC)-c1ccc2ccccc2c1C3=O.Cl`: the GI50 in [1] (Homo sapiens, HOP-62) is 1.89 µM; in [2] (Homo sapiens, DU-145), 1.64 µM; in [3] (Homo sapiens, MDA-MB-435) it was 2.14 µM; in [4] (Homo sapiens, HCT-116), 1.73 µM; in [5] (Homo sapiens, SF-539), 1.53 µM; in [6] (Homo sapiens, UACC-62), 17.5 µM. Also, the 50% growth inhibitory concentration (GI50) in assay [7] (Homo sapiens, OVCAR-3) turned out to be 3.73 µM; in [8] (Homo sapiens, SN12C) it was 6.54 µM. In assay [9], this compound yielded an MGM of 3.72.
`COc1cc2c3c(n(CCCNCCO)c(=O)c2cc1OC)-c1cc2c(cc1C3=O)OCO2` [LMP-744]: the GI50 turned out to be 0.02 µM in assay [2] (Homo sapiens, DU-145); 0.68 µM in assay [3]; 0.09 µM in assay [5]; 1.5 µM in assay [7]. Moreover, the MGM in assay [9] was 0.21.
For the compound `O=C1c2cc3c(cc2-c2c1c1ccccc1c(=O)n2CCCCl)OCO3`, the GI50 in assay [1] (Homo sapiens, HOP-62) is 13.1 µM; in assay [2] (Homo sapiens, DU-145), 12.7 µM; in assay [3] (Homo sapiens, MDA-MB-435), above 100 µM; in [4] (Homo sapiens, HCT-116) it was 74 µM; in assay [5] (Homo sapiens, SF-539), above 100 µM; in [6] (Homo sapiens, UACC-62), 53.8 µM. Moreover, the GI50 in assay [7] (Homo sapiens, OVCAR-3) is 66.3 µM; in assay [8] (Homo sapiens, SN12C), above 100 µM. The compound further came in with an MGM in assay [9] of 35.1.
With `COc1cc2c(cc1OC)-c1c(c3ccccc3c(=O)n1CCCNCCO)C2=O.Cl`, the concentration for 50% growth inhibition (GI50) in assay [1] (Homo sapiens, HOP-62) is 0.62 µM; in assay [2] (Homo sapiens, DU-145) it was 0.44 µM; in assay [3] (Homo sapiens, MDA-MB-435), 0.97 µM; in [4] (Homo sapiens, HCT-116), 0.34 µM; in assay [5] (Homo sapiens, SF-539) it was 0.45 µM; in assay [6] (Homo sapiens, UACC-62) it was 0.63 µM. Moreover, the concentration for 50% growth inhibition (GI50) in assay [7] (Homo sapiens, OVCAR-3) came to 3.64 µM; in assay [8] (Homo sapiens, SN12C), 2.07 µM. The compound also gave an MGM in assay [9] of 0.95.
Consider `CCCCn1c2c(c3cc(OC)c(OC)cc3c1=O)Cc1cc3c(cc1-2)OCO3`, for which the GI50 is 12 µM in [1] (Homo sapiens, HOP-62); 5.37 µM in assay [2] (Homo sapiens, DU-145); 92.4 µM in assay [3] (Homo sapiens, MDA-MB-435); 13.2 µM in assay [4] (Homo sapiens, HCT-116); 3.4 µM in [5] (Homo sapiens, SF-539); 6.51 µM in [6] (Homo sapiens, UACC-62). Further, the GI50 in assay [7] (Homo sapiens, OVCAR-3) was determined as 91.9 µM; in [8] (Homo sapiens, SN12C) it was 21.7 µM. This compound gave an MGM in assay [9] of 21.3.
Regarding `COc1cc2c3c(n(CCCNCCCO)c(=O)c2cc1OC)-c1cc2c(cc1C3=O)OCO2`, the GI50 amounted to 0.03 µM in assay [1] (Homo sapiens, HOP-62); 0.01 µM in [2] (Homo sapiens, DU-145); 0.47 µM in [3] (Homo sapiens, MDA-MB-435); 0.04 µM in assay [4] (Homo sapiens, HCT-116); 0.01 µM in [5] (Homo sapiens, SF-539); 0.01 µM in assay [6] (Homo sapiens, UACC-62). For the same compound, the GI50 in assay [7] (Homo sapiens, OVCAR-3) came to 1.19 µM; in assay [8] (Homo sapiens, SN12C), 0.01 µM. Moreover, in assay [9], the MGM stood at 0.2.

The values are drawn from ChEMBL document CHEMBL1133678, “Synthesis of new indeno[1,2-c]isoquinolines: cytotoxic non-camptothecin topoisomerase I inhibitors” (2000).
